Reference: article PMC5520537 (Antiviral research, 2017)
Like-named read-outs stand apart in the source and are kept apart here.

What was measured:
[1] = test system: HBV genotype D; experiment: HBV replication inhibition assay in HepDES19 cells; assay type: cell-based, hepatitis B virus; settings: for HBV replication inhibition, qualitative screen: 20 μM, plus-polarity DNA; for EC50: read-out: HBV replication inhibition (EC50), 3 days, plus-polarity DNA strand, average ± SD
[2] = target: T1, HBV RNaseH (Hepatitis B virus genotype D subtype ayw, UniProt P03156); settings: qualitative; previously reported; ref Cai et al., 2014; cited from earlier work
T1 sequence (P03156 671-832): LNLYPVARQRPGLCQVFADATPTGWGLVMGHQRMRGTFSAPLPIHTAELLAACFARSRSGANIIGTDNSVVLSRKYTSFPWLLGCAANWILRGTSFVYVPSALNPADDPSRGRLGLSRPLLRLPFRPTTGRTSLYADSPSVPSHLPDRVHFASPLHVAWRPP

[3] = target: T1, HBV RNaseH; experiment: Molecular beacon fluorescence RNaseH cleavage assay; assay type: biochemical; settings: for Inhibition of HBV RNaseH, Molecular Beacon cleavage assay: qualitative, 0 to 500 μM compound, 2.1 μg HBV RNaseH; for Inhibition in the molecular beacon assay: 2.1 μg purified HBV RNaseH, 0 to 500 μM
[4] = test system: HepDES19 cells; settings: read-out: Toxicity in HepDES19, MTS (CC50); 72 hours; average ± SD
[5] = test system: HepDES19 cells; settings: read-out: Toxicity in HepDES19, NR (CC50); 72 hours; average ± SD
[6] = test system: HepDES19 cells; settings: read-out: Toxicity in HepDES19, LDH (CC50); 72 hours; average ± SD
[7] = target: T1, HBV RNaseH; experiment: Oligonucleotide-directed RNA cleavage assay with purified HBV RNaseH; assay type: biochemical; settings: for Inhibition of HBV RNaseH, Oligonucleotide directed cleavage assay: qualitative, compounds at 100, 60 and 20 μM, 16 previously untested compounds
In short: (§1)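 Enzymes were His-tagged and expressed in E. coli, then nickel-affinity purified. A 32P-labelled RNA annealed to a DNA oligonucleotide was incubated with RNaseH and test compound at 42°C for 90 min. Products were gel-resolved and autoradiographed. Inhibition was scored qualitatively as dose-dependent reduction in substrate degraded.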

[8] = target: T2, huRNaseH1 (Homo sapiens, UniProt O60930); experiment: Oligonucleotide-directed cleavage assay with purified huRNaseH1; assay type: biochemical; settings: 100, 60 and 20 μM
T2 sequence (O60930 1-286): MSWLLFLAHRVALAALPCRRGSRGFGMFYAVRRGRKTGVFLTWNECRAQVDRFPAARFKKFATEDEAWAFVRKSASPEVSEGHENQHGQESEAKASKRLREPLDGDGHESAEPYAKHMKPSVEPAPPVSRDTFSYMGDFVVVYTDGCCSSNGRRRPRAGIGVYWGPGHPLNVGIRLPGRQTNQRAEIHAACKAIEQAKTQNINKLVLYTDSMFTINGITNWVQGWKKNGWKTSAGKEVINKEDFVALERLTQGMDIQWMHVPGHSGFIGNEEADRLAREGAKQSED
In short: as §1

[9] = test system: HIV replication; settings: read-out: HIV replication inhibition; ref Suchaud et al., 2014; cited from earlier work
[10] = target: HBV polymerase (Hepatitis B virus genotype D subtype ayw, UniProt P03156); experiment: Endogenous polymerase reaction; assay type: biochemical; settings: inhibitors at 4X EC50; #138 and #211 at 30 μM; ddTTP […]; 7 hours
HBV polymerase, sequence (P03156 whole entry): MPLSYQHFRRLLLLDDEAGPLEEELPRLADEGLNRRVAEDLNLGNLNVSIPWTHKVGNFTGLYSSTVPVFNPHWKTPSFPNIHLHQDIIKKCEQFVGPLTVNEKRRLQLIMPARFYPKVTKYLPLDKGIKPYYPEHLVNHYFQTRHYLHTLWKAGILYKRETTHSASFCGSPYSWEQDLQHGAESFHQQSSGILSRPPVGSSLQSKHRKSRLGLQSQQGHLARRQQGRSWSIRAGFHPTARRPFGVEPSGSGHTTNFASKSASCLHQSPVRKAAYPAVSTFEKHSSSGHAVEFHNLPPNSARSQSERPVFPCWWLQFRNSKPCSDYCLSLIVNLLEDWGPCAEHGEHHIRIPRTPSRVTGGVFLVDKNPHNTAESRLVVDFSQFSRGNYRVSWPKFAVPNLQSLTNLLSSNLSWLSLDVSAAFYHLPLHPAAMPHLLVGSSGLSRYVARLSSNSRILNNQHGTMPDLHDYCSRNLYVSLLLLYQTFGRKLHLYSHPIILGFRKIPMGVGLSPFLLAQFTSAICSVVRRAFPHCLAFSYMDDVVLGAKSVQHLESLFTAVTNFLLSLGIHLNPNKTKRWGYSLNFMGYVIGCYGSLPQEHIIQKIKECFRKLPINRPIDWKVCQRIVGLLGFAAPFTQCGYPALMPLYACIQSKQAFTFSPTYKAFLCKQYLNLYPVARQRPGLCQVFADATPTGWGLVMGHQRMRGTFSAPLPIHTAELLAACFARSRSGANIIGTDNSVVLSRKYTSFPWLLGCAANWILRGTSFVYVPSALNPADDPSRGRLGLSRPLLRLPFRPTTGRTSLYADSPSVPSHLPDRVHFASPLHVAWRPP

Row | Structure (SMILES) | HBV replication inhibition, qualitative screen [1] | Inhibition of HBV RNaseH, Oligonucleotide directed cleavage assay [2] | Inhibition of HBV RNaseH, Molecular Beacon cleavage assay [3] | CC50 [4] | CC50 [5] | CC50 [6] | Inhibition of HBV RNaseH, Oligonucleotide directed cleavage assay [7] | other results
1 | Cc1cc(C2CCCCC2)n(O)c(=O)c1 [Compound 41, Ciclopirox, reference compound] | − (No inhibition detected at 20 μM) | − (No inhibition detected at 100 μM) | – | – | – | – | – | –
2 | O=C(NCc1ccc(F)cc1)C1C(=O)N(O)C(=O)c2cc(Cl)ccc21 (centres unmarked) [Compound 87] | – | − (No inhibition detected at 100 μM) | − (No inhibition detected at 500 μM) | 37 ± 17 µM | 24 ± 1 µM | 52 ± 15 µM | – | TI (therapeutic index, CC50(MTS)/EC50) [1]: 8.2; EC50 [1]: 4.5 ± 3.7 µM
3 | CC(=Nc1ccccc1N)c1c(C)cc(=O)n(O)c1O [Compound 208] | – | – | + (Dose-dependent inhibition at ≤500 μM) | 15 ± 7 µM | 13 ± 1 µM | 12 ± 0.1 µM | + (Dose-dependent inhibition at ≤100 μM) | Inhibition of RNA cleavage by the HBV RNaseH ([7]; 100, 60 and 20 μM): inhibited RNA cleavage; Inhibition in the molecular beacon assay [3]: inhibited; Inhibition of huRNaseH1 [8]: did not inhibit; Stability in mouse liver microsomes: stable
4 | O=C1CCC(=O)N1O [Compound 139] | − (No inhibition detected at 20 μM) | − (No inhibition detected at 100 μM) | – | – | – | – | – | HBV replication inhibition / activity [1]: inactive
5 | Nc1cccc(=O)[nH]1 [Compound 206] | − (No inhibition detected at 20 μM) | – | – | – | – | – | − (No inhibition detected at 100 μM) | Inhibition of huRNaseH1 [8]: detectably inhibited
6 | O=C(Nc1ccc2c(c1)C(=O)N(O)C(=O)C2C(=O)NCc1ccc(F)cc1)c1ccccc1 (centres unmarked) [Compound 86] | – | − (No inhibition detected at 100 μM) | − (No inhibition detected at 500 μM) | 99 ± 2 µM | 52 ± 11 µM | > 100 µM | – | TI (therapeutic index, CC50(MTS)/EC50) [1]: 71; EC50 [1]: 1.4 ± 0.3 µM; EC50 [9]: > 21 µM
7 | COc1ccc2c(c1)C(=O)N(O)C(=O)C2C(=O)NCc1ccc(F)cc1 (centres unmarked) [Compound 88] | – | − (No inhibition detected at 100 μM) | − (No inhibition detected at 500 μM) | 40 ± 6 µM | 26 ± 2 µM | 57 ± 6 µM | – | TI (therapeutic index, CC50(MTS)/EC50) [1]: 16; EC50 [1]: 2.5 ± 0.5 µM
8 | Cc1cc(CC(C)CC(C)(C)C)n(O)c(=O)c1.NCCO (centres unmarked) [Compound 191, Piroctone olamine, reference compound] | − (No inhibition detected at 20 μM) | – | – | – | – | – | − (No inhibition detected at 100 μM) | –
9 | NN1C(=O)Cc2ccccc2C1=O [Compound 204] | − (No inhibition detected at 20 μM) | – | – | – | – | – | − (No inhibition detected at 100 μM) | HBV replication inhibition / activity [1]: inactive; Inhibition of huRNaseH1 [8]: detectably inhibited
10 | Cc1cn([C@H]2CC[C@@H](COP(=O)(O)OP(=O)(O)OP(=O)(O)O)O2)c(=O)[nH]c1=O [ddTTP] | – | – | – | – | – | – | – | Effect on 32P incorporation / HBV DNA elongation in EPR [10]: strongly inhibited
11 | O=c1[nH]c(=O)c2ccccc2[nH]1 [Compound 197, Benzoylene urea] | − (No inhibition detected at 20 μM) | – | – | – | – | – | − (No inhibition detected at 100 μM) | –
12 | Cc1cc(COc2ccc(Oc3ccc(Cl)cc3)cc2)n(O)c(=O)c1 [Compound 211, Rilopirox, reference compound] | − (No inhibition detected at 20 μM) | – | − (No inhibition detected at 500 μM) | – | – | – | − (No inhibition detected at 100 μM) | Inhibition in the molecular beacon assay [3]: had no effect on the rate of substrate degradation; HBV replication inhibition / activity [1]: inactive; Effect on 32P incorporation / HBV DNA elongation in EPR [10]: None of the HBV inhibitors nor the two negative control compounds (#138 and 211) significantly altered incorporation
13 | Oc1nc2ccccc2nc1O [Compound 198, 2,3-dihydroxy-quinoxaline] | − (No inhibition detected at 20 μM) | – | – | – | – | – | − (No inhibition detected at 100 μM) | –
